Results as given in ChEMBL document CHEMBL1150059, “Antifungal activity of meridine, a natural product from the marine sponge Corticium sp” (J Nat Prod, 1992).
≈ marks a conversion by molar mass, not a printed value. Calls of active or inactive are those of the source. The calls are words filed in the database; no cut-off is given here.

Tests used:
Candida albicans [1] = experiment: Antifungal activity against Candida albicans 44506 assessed as inhibition of U-14C-glucose incorporation into TCA precipitable material after 1 hr; assay type: functional, organism-based; details: Candida albicans, 44506, 1 h
Procedure, shortened: (§1)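 Candida grown overnight in YNBG to mid-log phase, washed with saline, and resuspended in YNB lacking the precursor under study. Compound preincubated 30 min at 37°. 14C-labelled acetate, adenine, glucose or leucine (per line) then added, with incorporation followed 60 min (linear). Stopped with ice-cold TCA, 5% final. IC50 is the concentration giving 50% inhibition versus control.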

Candida albicans [2] = experiment: Antifungal activity against Candida albicans 44506 assessed as inhibition of U-14C-acetate incorporation into TCA precipitable material after 1 hr; assay type: functional, organism-based; details: Candida albicans, 44506, 1 h; procedure, shortened: as §1
Candida albicans [3] = experiment: Antifungal activity against Candida albicans 44506 assessed as inhibition of U-14C-leucine incorporation into TCA precipitable material after 1 hr; assay type: functional, organism-based; details: Candida albicans, 44506, 1 h; procedure, shortened: as §1
Candida albicans [4] = experiment: Antifungal activity against Candida albicans 44506 assessed as inhibition of U-14C-adenine incorporation into TCA precipitable material after 1 hr; assay type: functional, organism-based; details: Candida albicans, 44506, 1 h; procedure, shortened: as §1
Candida albicans [5] = experiment: Antifungal activity against Candida albicans 44506 in Sabouraud dextrose broth after 18 to 24 hrs by twofold broth dilution method; assay type: functional
Procedure, shortened: (§2)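 Inoculum 10^3 cells/ml, incubated 18–24 h at 37°. MIC read visually as the lowest concentration with complete growth inhibition. Average of triplicates.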

Candida albicans [6] = experiment: Antifungal activity against Candida albicans 44506 in RPMI-1640 medium after 18 to 24 hrs by twofold broth dilution method; assay type: functional
Procedure, shortened: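 Twofold broth microdilution in RPMI-1640 (pH 7.2, unbuffered), inoculum 10^3 cells/ml. Incubated 18–24 h at 37° under 5% CO2. MIC read visually as the lowest concentration giving complete growth inhibition. Average of triplicates.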

Pseudomonas aeruginosa = experiment: Antibacterial activity against Pseudomonas aeruginosa 27853 after 18 to 24 hrs by twofold broth dilution method; assay type: functional, organism-based
Procedure, shortened: (§3)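 Twofold serial dilutions in Mueller-Hinton broth supplemented with Mg2+ and Ca2+. Inoculum 10^3 cells/ml, with cell density counted by hemocytometer. Incubated 18–24 h at 37°. MIC is the lowest concentration giving complete visual inhibition of growth. Triplicate determinations, reported as the average.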

Candida albicans [7] = experiment: Antifungal activity against Candida albicans 44506 in RPMI-1640 medium after 7 days in pH 4 buffer by agar dilution method; assay type: functional; details: Candida albicans, 44506, 168 h
Candida albicans [8] = experiment: Antifungal activity against Candida albicans 44506 in YNBG medium after 7 days in pH 6 buffer by agar dilution method; assay type: functional; details: Candida albicans, 44506, 168 h
Cryptococcus neoformans [9] = experiment: Antifungal activity against Cryptococcus neoformans 32045 after 48 hrs by twofold broth dilution method; assay type: functional; details: Cryptococcus neoformans, 32045, 48 h
Procedure, shortened: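 Broth microdilution with twofold compound dilutions and an inoculum of 10^3 cells/ml. Incubated 48 h at 37°. MIC is the visually read lowest concentration completely inhibiting growth. Triplicate average.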

Sporothrix schenckii = experiment: Antifungal activity against Sporothrix schenckii 14284 after 18 to 24 hrs by twofold broth dilution method; assay type: functional
Candida albicans [10] = experiment: Antifungal activity against Candida albicans 44506 in YNBG medium after 7 days in pH 8 buffer by agar dilution method; assay type: functional; details: Candida albicans, 44506, 168 h
Candida albicans [11] = experiment: Antifungal activity against Candida albicans 44506 in Sabouraud dextrose broth after 24 to 48 hrs; assay type: functional
Procedure, shortened: (§4)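 MFC taken from the broth MIC plates: wells resuspended, and 1 µl streaked onto Sabouraud dextrose agar (Candida) or Emmon's SDA (Cryptococcus). Scored after 24–48 h at 37°. MFC is the lowest concentration killing 99% of the inoculum. Average of triplicates.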

Candida albicans [12] = experiment: Antifungal activity against Candida albicans 44506 in YNBG medium after 7 days in pH 4 buffer by agar dilution method; assay type: functional; details: Candida albicans, 44506, 168 h
Candida albicans [13] = experiment: Antifungal activity against Candida albicans 44506 in RPMI-1640 medium after 7 days in pH 7 buffer by agar dilution method; assay type: functional; details: Candida albicans, 44506, 168 h
Candida albicans [14] = experiment: Antifungal activity against Candida albicans 44506 in RPMI-1640 medium after 7 days in pH 6 buffer by agar dilution method; assay type: functional; details: Candida albicans, 44506, 168 h
Candida albicans [15] = experiment: Antifungal activity against Candida albicans 44506 in YNBG medium of pH 5.4 after 7 days by agar dilution method; assay type: functional; details: Candida albicans, 44506, 168 h
Trichosporon beigelii = experiment: Antifungal activity against Trichosporon beigelii 28592 after 18 to 24 hrs by twofold broth dilution method; assay type: functional
Candida albicans [16] = experiment: Antifungal activity against Candida albicans 44506 in RPMI-1640 medium after 7 days in pH 8 buffer by agar dilution method; assay type: functional; details: Candida albicans, 44506, 168 h
Cryptococcus neoformans [17] = experiment: Antifungal activity against Cryptococcus neoformans 32045 after 24 to 48 hrs; assay type: functional; procedure, shortened: as §4
Epidermophyton floccosum = experiment: Antifungal activity against Epidermophyton floccosum 25066 after 18 to 24 hrs by twofold broth dilution method; assay type: functional
Candida albicans [18] = experiment: Antifungal activity against Candida albicans 44506 in RPMI-1640 medium after 7 days in pH 5 buffer by agar dilution method; assay type: functional; details: Candida albicans, 44506, 168 h
[19] = system: Trichophyton mentagrophytes; experiment: Antifungal activity against Trichophyton mentagrophytes 9533 after 18 to 24 hrs by twofold broth dilution method; assay type: functional
Bacillus subtilis = experiment: Antibacterial activity against Bacillus subtilis 6633 after 18 to 24 hrs by twofold broth dilution method; assay type: functional; procedure, shortened: as §3
Candida albicans [20] = experiment: Antifungal activity against Candida albicans 44506 in YNBG medium after 7 days in pH 5 buffer by agar dilution method; assay type: functional; details: Candida albicans, 44506, 168 h
Candida albicans [21] = experiment: Antifungal activity against Candida albicans 44506 in RPMI-1640 medium after 24 to 48 hrs; assay type: functional; procedure, shortened: as §4
Escherichia coli = experiment: Antibacterial activity against Escherichia coli HBOI 001 after 18 to 24 hrs by twofold broth dilution method; assay type: functional, organism-based; procedure, shortened: as §3
Nannizzia gypsea = experiment: Antifungal activity against Microsporum gypseum 42960 after 18 to 24 hrs by twofold broth dilution method; assay type: functional
Candida albicans [22] = experiment: Antifungal activity against Candida albicans 44506 in YNBG medium after 18 to 24 hrs by twofold broth dilution method; assay type: functional; procedure, shortened: as §2
Candida albicans [23] = experiment: Antifungal activity against Candida albicans 44506 in YNBG medium after 7 days in pH 7 buffer by agar dilution method; assay type: functional; details: Candida albicans, 44506, 168 h
Candida albicans [24] = experiment: Antifungal activity against Candida albicans 44506 in RPMI-1640 medium of pH 7.2 after 7 days by agar dilution method; assay type: functional; details: Candida albicans, 44506, 168 h
[25] = system: Scopulariopsis brevicaulis; experiment: Antifungal activity against Scopulariopsis brevicaulis 36840 after 18 to 24 hrs by twofold broth dilution method; assay type: functional

CN(CC[C@H](N)CC(=O)N[C@H]1C=C[C@H](n2ccc(N)nc2=O)O[C@@H]1C(=O)O)C(=N)N [BLASTICIDIN_S]
IC50 (Candida albicans [1]): > 100 µg/mL
IC50 (Candida albicans [2]): > 100 µg/mL
IC50 (Candida albicans [3]): 6 µg/mL (≈ 14.2 µM)
IC50 (Candida albicans [4]): > 100 µg/mL

Nc1nc(=O)[nH]cc1F [FLUCYTOSINE]
IC50 (Candida albicans [1]): > 100 µg/mL
IC50 (Candida albicans [2]): > 100 µg/mL
IC50 (Candida albicans [3]): > 100 µg/mL
IC50 (Candida albicans [4]): 6 µg/mL (≈ 46.5 µM)

CC(=O)N1CCN(c2ccc(OCC3COC(Cn4ccnc4)(c4ccc(Cl)cc4Cl)O3)cc2)CC1 (centres undefined) [KETOCONAZOLE]
MIC (Candida albicans [5]): 0.062 µg/mL (≈ 0.117 µM)
MIC (Candida albicans [6]): 0.008 µg/mL (≈ 0.0151 µM)

O=C1c2nccc(O)c2-c2nc3ccccc3c3ccnc1c23 [MERIDINE]
Activity (Pseudomonas aeruginosa): inactive
MIC (Candida albicans [7]): 0.62 µg/mL (≈ 2.07 µM)
MIC (Candida albicans [8]): 1.2 µg/mL (≈ 4.01 µM)
IC50 (Candida albicans [1]): > 100 µg/mL
MIC (Cryptococcus neoformans [9]): 0.8 µg/mL (≈ 2.67 µM)
MIC (Sporothrix schenckii): > 25 µg/mL
MIC (Candida albicans [10]): 1.2 µg/mL (≈ 4.01 µM)
MFC (Candida albicans [11]): 3.1 µg/mL (≈ 10.4 µM)
MIC (Candida albicans [12]): 2.5 µg/mL (≈ 8.35 µM)
MIC (Candida albicans [13]): 0.31 µg/mL (≈ 1.04 µM)
MIC (Candida albicans [14]): 0.31 µg/mL (≈ 1.04 µM)
IC50 (Candida albicans [2]): > 100 µg/mL
IC50 (Candida albicans [3]): 50 µg/mL (≈ 167 µM)
MIC (Candida albicans [15]): 2.5 µg/mL (≈ 8.35 µM)
MIC (Trichosporon beigelii): > 25 µg/mL
MIC (Candida albicans [16]): 0.31 µg/mL (≈ 1.04 µM)
MIC (Candida albicans [5]): 3.1 µg/mL (≈ 10.4 µM)
MFC (Cryptococcus neoformans [17]): 6.2 µg/mL (≈ 20.7 µM)
MIC (Epidermophyton floccosum): 1.6 µg/mL (≈ 5.35 µM)
MIC (Candida albicans [18]): 0.62 µg/mL (≈ 2.07 µM)
MIC [19]: 6.2 µg/mL (≈ 20.7 µM)
IC50 (Candida albicans [4]): 1 µg/mL (≈ 3.34 µM)
MIC (Bacillus subtilis): 3.1 µg/mL (≈ 10.4 µM)
MIC (Candida albicans [20]): 2.5 µg/mL (≈ 8.35 µM)
MFC (Candida albicans [21]): 0.2 µg/mL (≈ 0.668 µM)
Activity (Escherichia coli): inactive
MIC (Candida albicans [6]): 0.2 µg/mL (≈ 0.668 µM)
MIC (Nannizzia gypsea): 25 µg/mL (≈ 83.5 µM)
MIC (Candida albicans [22]): 2.5 µg/mL (≈ 8.35 µM)
MIC (Candida albicans [23]): 1.2 µg/mL (≈ 4.01 µM)
MIC (Candida albicans [24]): 0.31 µg/mL (≈ 1.04 µM)
MIC [25]: > 25 µg/mL

Clc1ccc(COC(Cn2ccnc2)c2ccc(Cl)cc2Cl)c(Cl)c1 (centres undefined) [MICONAZOLE]
MIC (Candida albicans [5]): 25 µg/mL (≈ 60.1 µM)
MIC (Candida albicans [6]): 0.03 µg/mL (≈ 0.0721 µM)
